From the EternaBench riboswitch data come the findings set out here.

The series concerns MS2 coat protein. The experiment in a line: apparent Kd, MS2 coat protein; higher = weaker binding; RNA-MaP array; FMN 200 µM where present. Summed up: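 Designs were transcribed by stalled E. coli RNA polymerase on Illumina sequencing-chip clusters. They were titrated with SNAP-549-labelled MS2 coat protein from 0.7 or 1.5 nM, doubling to 3 µM, in 100 mM Tris-HCl pH 7.5, 80 mM KCl, 4 mM MgCl2, BSA, DTT, yeast tRNA and Tween-20, without and then with constant ligand. The apparent Kd is the median of filtered per-cluster fits after normalisation of green signal to red-channel RNA signal and control-cluster median Fmax.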

Setting [1] is: designed as: OFF switch for flavin mononucleotide, no ligand.
[2] abbreviates: ligand present: flavin mononucleotide, designed as: OFF switch for flavin mononucleotide.
The mark [3] stands for this setting: designed as: ON switch for flavin mononucleotide, no ligand.
The mark [4] stands for this setting: ligand present: flavin mononucleotide, designed as: ON switch for flavin mononucleotide.

For the sequence “UCCGCGCGCGUAGGAUAUACAUGAGGAUCACCCAUGUACCCAGAUGGCUUCCUGAAUCUUGCAAUGUAGAAGGACGCCCGUGGG”, the apparent Kd (usually the concentration giving half-maximal binding under the conditions of the assay) is, setting by setting: under setting [1], 37.9 nM; under setting [2], 42.5 nM.

As to “AAAAAACAUGAGGAUCACCCAUGUCAGGAUAUGAAAAAAAAAAAAAAAAAAAAAAAAAUCAGAAGGGACAAAAA”, the “apparent Kd” value was 66.4 nM under setting [1] and 36.1 nM under setting [2]. As for “AUUACAUGAGGAUCACCCAUGUACAGAACGUUUCAAUACAGUGAGGAUAUACGAAAUGUAGGAACGUAGAAGGCACUGGGUACA”, the “apparent Kd” value under setting [3] is 181 nM and the “apparent Kd” value under setting [4] was determined as 65.8 nM. Take “GCUGGACGAGGAUAUACAUAACGUGCUUCGGCACGAGAUCUACAUGAGGAUCACCCAUGUAGAAGGUGUCCAGC”: the “apparent Kd” value runs as follows: under setting [1], 13.7 nM; under setting [2], 16.2 nM. In the case of “AGAAAGAAGCAAGGAUAUUGUAAGGUUAAUGUACAAGAAGGUGCUGUUUAUGUCUCUUAACAUGAGGAUCACCCAUGUAUUGGU”, the “apparent Kd” value was 52.6 nM under setting [3] and 44.1 nM under setting [4]. As for “CACUCGUGUCUAGGAUAUGAGUGACAAGCGCGAGAUUUUCUCGGCGCUAGCUCAGAAGGAGACAUGAGGAUCACCCAUGUAAGG”, the “apparent Kd” value under setting [1] was found to be 162 nM and the “apparent Kd” value under setting [2] was found to be 12 nM. Taken in the same sequence, the figures for “GGAUGUCUGGAGGAUAUACAGACUAUUAGAUCAGUAGAAGGUCAGACAUGAGGAUCACCCAUGUUAGUGUAUCC” were 52 nM and 473 nM.

On to “GUGAAACAUGAGGAUCACCCAUGUGAGGAUAUGUUUUAGUAAUGAUGAAAGUAAAUCUACAGAAGGCACAAUGG”, for which the “apparent Kd” value under setting [1] was 75.8 nM and the “apparent Kd” value under setting [2] turned out to be 117 nM. In the case of “GCUCUAUGCUAGAAGGCGUGAAACAUGAGGAUCACCCAUGUCAGAGAAAUGAGGAUAUAGCAUAGAGCAAAAGACGGAAACGUC”, the “apparent Kd” value runs as follows: under setting [3], 11.1 nM; under setting [4], 5.61 nM. Turning to “UUUAUAAGAAAAUAAACGAAGUGGCCAGAAGGUGAAUGCCACAUGAGGAUCACCCAUGUUUCGAUCAAGGAUAUGGUUUCUCAC”, the “apparent Kd” value under setting [3] was determined as 400 nM and the “apparent Kd” value under setting [4] amounted to 107 nM. Consider “CCGGAAAUGAAGGAUAUAGGAGUCGAUAGACUCCUAGAAGGUCAUACAUGAGGAUCACCCAUGUGUCCUACCGG”, for which the “apparent Kd” value under setting [1] came to 15.8 nM and the “apparent Kd” value under setting [2] came to 34.9 nM. In the case of “AUAUUGUGAGGAUAUCCAAUAUAUGACAUGAGGAUCACCCAUGUUUCCACUCGUACCUCCGGAGAAGGCACAUUUU”, the “apparent Kd” value under setting [1] was 27 nM and the “apparent Kd” value under setting [2] is 24 nM.

In the case of “AAUUUACAUGAGGAUCACCCAUGUGAGGAUAUGAUACUAUGUACUUCGGUACAUAGUAUCAGAAGGCAUGUGGA”, the “apparent Kd” value reads like this: under setting [1], 129 nM; under setting [2], 37.1 nM.

Consider “AAUUAUUGAUGAGGAUAUUGUGGUGAAACACGACGAGAAGGCAUAUGUCACAUGAGGAUCACCCAUGUGAGCCUUGUGCAUAUA”, for which the “apparent Kd” value amounted to 19.9 nM under setting [1] and 18.9 nM under setting [2].

With “ACUUGUAAGUAGAAGGUAGUCAUUAUAUUAAUCAUGUAAACAUGAGGAUCACCCAUGUAGAGUACUAAGGAUAUACAUCGAUAG”, under setting [2], the “apparent Kd” value amounted to 9.91 nM.

Turning to “AAUAACAGAGGAUAUACUAUUUUAUGUGUUUGUUAUUUUGAACAUGAGGAUCACCCAUGUAGAAGGCUGAUUGA”, the “apparent Kd” value reads like this: under setting [1], 47 nM; under setting [2], 44 nM. Turning to “CAUACACAUGAGGAUCACCCAUGUGAGGAUAUGCGUACGUAAUCCGUAGGAGACGUGCGCAGAAGGCGCGAGGU”, the “apparent Kd” value was found to be 56.6 nM under setting [1] and 44 nM under setting [2]. With “GCACUGGAUGUAGGAUAUCAGGACGAUAAGUCCUGAGAAGGACAUGAGGAUCACCCAUGUAAUAACUCCCAGUGCUAUAAUAUA”, the “apparent Kd” value runs as follows: under setting [1], 16.4 nM; under setting [2], 20.1 nM. On to “GGACGACCCAUUAACAUGAGGAUCACCCAUGUCAAAAGACAUGAGGAUAUGGUACCUAAUUGGUACCAGAAGGCAUGGUCGUCC”, for which the “apparent Kd” value came to 1470 nM under setting [3] and 107 nM under setting [4]. As to “AAUAUGAGCUGGAAUAAAACCUUGACAUGAGGAUCACCCAUGUAGGAUAUCAGCACGAUAAGUGCUGAGAAGGACAACCAGCUC”, the “apparent Kd” value worked out at 14.4 nM under setting [1] and 15.6 nM under setting [2]. As to “GGGUGCAUCGGAGGAUAUCAUGUAAAUACAUGAGGAUCACCCAUGUCGAUGGAGACAUCGGAGAUUGAGAAGGCCGAUGUACCG”, the “apparent Kd” value by setting is: under setting [3], 172 nM; under setting [4], 8.99 nM.

For “CGGAUCAAUACAGGAUAUGGUGACGCACAUGAGGAUCACCCAUGUCCGCAGCGUGCUAAGCACGCCCAGAAGGGUAUUGAUUCG”, the “apparent Kd” value by setting is: under setting [3], 738 nM; under setting [4], 68.3 nM. For “UGUUAAUAUCGAGGAUAUGUCUAGACACAUGAGGAUCACCCAUGUAUGUGUAUAGAAGGCGAUAUUAACAGCAUGUUACAUGCC”, in that order: 37.1 nM and 17.7 nM.

For “CGUUGGUUAGGAUAUAGCCUCCUGGUGGGAAGGCCGGGUGGCUAGAAGGAACAUGAGGAUCACCCAUGUAUGGA”, the “apparent Kd” value by setting is: under setting [1], 62.6 nM; under setting [2], 33.3 nM. In the case of “CCGGAAACGGGUAGCCUGACAUGAGGAUCACCCAUGUAAUACGAGGAUAUGGAUCCUAAUUGGAUCCAGAAGGUGUCAGGCUAC”, the “apparent Kd” value turned out to be 862 nM under setting [3] and 682 nM under setting [4]. Regarding “GCCAUCGUAUGAGGAUAUGGCACCGAAACGGUGCCAGAAGGCAUGUCAAUAGACAUGAGGAUCACCCAUGUGUUAUCGAUGGCA”, the “apparent Kd” value by setting is: under setting [3], 379 nM; under setting [4], 36.5 nM. With “ACAUGACAUGAGGAUCACCCAUGUGAGGAUAUGCGAAAAAAAAAAAAAAAAAAAAUUGGCAGAAGGCACAAAAU”, the “apparent Kd” value reads like this: under setting [1], 167 nM; under setting [2], 180 nM.

Regarding “GGAUAUAUACAGGAGGAUAUGAGAACAAAGACAUGAGGAUCACCCAUGUACAAAAGGUGGAACAAUCAGAAGGUCUAAACAACAAA”, the “apparent Kd” value is, setting by setting: under setting [3], 78.3 nM; under setting [4], 69 nM. On to “UUUCGGCUCGAGAAGGUCUAUCGACAUGAGGAUCACCCAUGUUGCCAUGGAAGGAUAUCGAAGGCAGCACGGGAAAUAGUCCGG”, for which the “apparent Kd” value was 185 nM under setting [3] and 53.3 nM under setting [4].

In the case of “GAUAGGACAGAGAAGGACGUAGCUAGAGAUACUAGCAUAUGAACCUUCACAUGAGGAUCACCCAUGUAGGAUAUCUGUCCUAUC”, the “apparent Kd” value was determined as 3.34 nM under setting [1] and 3.35 nM under setting [2]. “GCGAGCAUACAGAAGGGAUCGUCGUAGCGGCUGUCAGGAUAUGUAGCUUGGCCUAAACAUGAGGAUCACCCAUGUAUAAUGCUA”: the “apparent Kd” value reads like this: under setting [3], 175 nM; under setting [4], 21 nM.

Consider “GCCAUCGCAUGAGGAUAUGGCACCGUUUCGGUGCCAGAAGGCAUGUCAUAAGACAUGAGGAUCACCCAUGUAGUUAAGAUGGCA”, for which the “apparent Kd” value is 741 nM under setting [3] and 47.6 nM under setting [4]. Regarding “AUCAGCUCGUCAGGAUAUACGUCACUGCGUCAGCAGUGUGGUAAGAUCACAUGAGGAUCACCCAUGUAGAAGGAACGAGCUGAU”, the “apparent Kd” value reads like this: under setting [1], 8.41 nM; under setting [2], 14.7 nM. On to “UUUAUGAAGCUUCGUCAAUACAGUUAGGAUAUGAGAGACAUGAGGAUCACCCAUGUGCAUGUUGAUUAGAAGGAACAACUAUCU”, for which the “apparent Kd” value reads like this: under setting [1], 17.6 nM; under setting [2], 15.1 nM. With “UUCGUGGCAUCUCGCGCAUGUCCACAUGAGGAUCACCCAUGUCAGGAUAUACGGAAUGUCGUUCCGUAGAAGGGACAAGGGCUG”, the “apparent Kd” value is 139 nM under setting [1] and 112 nM under setting [2]. “AACAGUAGAGGAUAUACAUGAGGAUCACCCAUGUGAUAAUUACGUGGCGUACCACGAAGUAGAAGGCUACUGGA”: the “apparent Kd” value reads like this: under setting [1], 65.6 nM; under setting [2], 316 nM.
